Hck-Nef inh – inhibitors of human Hck kinase activated by Nef; hit rate 0.68% among 220,000; inhibition, % at 20 µM; P08631; Recombinant Hck-YEEI plus Nef, Z-Lyte FRET kinase assay;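 active means Hck-Nef kinase inhibition above about 50%, limit read from the data; inactive means inhibition below that limit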;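 further: 0% = DMSO with Hck plus Nef and 100% = Hck alone without Nef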
Target sequence (P08631 whole entry, looked up): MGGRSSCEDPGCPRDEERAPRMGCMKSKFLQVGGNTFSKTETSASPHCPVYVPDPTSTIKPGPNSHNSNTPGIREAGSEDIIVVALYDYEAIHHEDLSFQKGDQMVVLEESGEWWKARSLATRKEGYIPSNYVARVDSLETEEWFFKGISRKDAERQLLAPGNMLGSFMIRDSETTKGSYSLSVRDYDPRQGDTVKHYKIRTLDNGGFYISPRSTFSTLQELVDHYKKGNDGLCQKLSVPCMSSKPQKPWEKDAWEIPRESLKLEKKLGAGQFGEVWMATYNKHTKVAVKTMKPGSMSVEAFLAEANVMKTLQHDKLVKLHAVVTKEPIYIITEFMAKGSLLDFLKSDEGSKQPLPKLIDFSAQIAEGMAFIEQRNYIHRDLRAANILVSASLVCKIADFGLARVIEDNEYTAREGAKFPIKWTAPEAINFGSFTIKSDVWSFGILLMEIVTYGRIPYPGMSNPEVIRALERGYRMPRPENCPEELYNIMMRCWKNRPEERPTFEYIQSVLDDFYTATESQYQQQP
Runt-SMMHC FRET – Runt domain-CBFb-SMMHC interaction inhibition; Cerulean-Runt/Venus-CBFb-SMMHC FRET ratio 530/480, 1 h; AID 1434; inhibition, % at 20 µM; hit rate 0.74% among 220,000; Q01196+Q13951;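 active means mean inhibition across duplicate retests at 20 µM reaching about 50%, limit read from the data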;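 further: 0% = DMSO wells and 100% = wells with excess untagged CBFb-SMMHC; inhibitors lower the FRET ratio by blocking Runt binding to CBFb-SMMHC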
RanGTP-Impb inh – inhibitors of RanGTP-importin-beta interaction, primary screen, biochemical, FRET, CFP-Ran, YFP-importin-beta, homogeneous. cell-free CFP-Ran/YFP-importin-beta FRET ratio. inhibition, % (no concentration beside the values). hit rate 1.1% among 300,000. AID 2216;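 active means more than half of the replicate wells show a fall in the fluorescence ratio signal beyond about 16%, limit read from the data, passing the limit was not always enough; inconclusive means exactly half of the replicate wells pass the set limit; inactive means fewer than half of replicates pass the limit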;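 further: 0% = DMSO wells and 100% = Ran loaded with GDP instead of GTP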
Runt-CBFb FRET – Runt domain-CBFb interaction inhibition; Q01196+Q13951; Cerulean-Runt/Venus-CBFb FRET ratio 530/480, 1 h; inhibition, % at 20 µM; hit rate 0.46% among 220,000; AID 1496;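 active means inhibition over about 50% at 20 µM in the single-dose screen, limit read from the data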;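 further: 0% = DMSO wells and 100% = excess unlabeled CBFb competitor control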
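Assay system: Cerulean-Runt domain / Medium: Tris 50 mM pH 7.5, KCl, K2SO4, 0.01% BSA / Timing: protein complex preformed 1 h, compound exposure 1 h, room temperature, dark / Measured by: FRET, excitation 422 nm, emission at 530 and 480 nm / Evaluation: loss of energy transfer signal / Control set: 5 µM unlabeled CBFb as full-inhibition high control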
Active calls of the source: *; ? = inconclusive; . = not tested or not shown; + = active, no number. This is a sample that favours compounds with a hit; in the whole collection about 1.9% have one here.

SMILES	Hck-Nef inh	Runt-SMMHC FRET	RanGTP-Impb inh	Runt-CBFb FRET
CC(C)COC(=O)C(C#N)c1nc2ccccc2nc1N1CCN(Cc2ccccc2)CC1 (stereo unspecified)	-2	53	?	27
Cc1cc(=O)oc2cc(OC(=O)c3cncc(Br)c3)ccc12	69*	59*	1	33
CCOc1ccc(C2C(C(=O)C3CC3)N3C=C(C#N)C=CC3C2(C#N)C#N)cc1 (stereo unspecified)	4	1	30*	2
CC(=O)c1cccc(NS(=O)(=O)c2cc3c(cc2C)N(C(C)=O)CCO3)c1	.	.	1	.
Cc1cccn2c(=O)c(/C=C(\C#N)S(=O)(=O)c3ccccc3)c(N3CCC(C(N)=O)CC3)nc12	0	-14	10	-7
CC(C)N1CCc2c(sc(NC(=O)CCS(=O)(=O)c3ccccc3)c2C#N)C1	.	.	169*	.
CN1CCN(C(=O)c2ccc(CNS(=O)(=O)c3ccc(F)c(Cl)c3)cc2)CC1	.	.	5	.
COc1cccc2[nH]c3c(N4CCCCC4)ncnc3c12	6	-7	6	-1
CC1(C)CC(=O)C=C(Nc2cccc(F)c2)C1	.	.	28*	.
O=C(O)/C=C/c1ccc([N+](=O)[O-])o1	27	0	8	2
COCCCNC(=S)NCCCNc1nc2cc(C)cc(C)c2cc1C#N	24	66*	-9	20
c1ccc(C2=NN(c3ccccc3)CC2)cc1	0	25	?	2
Cc1cccc(NC(=O)CSc2cc(C)c(C#N)c3nc4ccccc4n23)c1	38	80*	0	30
Oc1ccc(-c2csc(-c3ccccc3)n2)cc1O	-1	52*	-4	37
CCOc1ccc(-c2cc(CCCC(=O)Nc3cccc(OC)c3)no2)cc1	-3	-2	27*	-2
Cc1cccn2c(=O)c3cc(C(=O)NCCC4=CCCCC4)n(C)c3nc12	.	.	-2	.
CN1CCN(Cn2cc(/C=C/C(=O)c3ccccc3)c3ccccc32)CC1	8	-3	67*	6
CC(C)c1ccc(/C=C2\Oc3c(ccc(O)c3CN3CCN(C)CC3)C2=O)cc1	-36	88*	.	-114
COc1cc(N2N=C(c3ccccc3)CC2c2ccccc2)c(C=O)cc1C=O (stereo unspecified)	.	.	31*	.
COc1ccccc1CNc1nc(-c2cc(C)n(C)c2C)cs1	67*	-12	.	1
CNC(=O)c1cc(S(=O)(=O)N2CC(C)OC(C)C2)ccc1N1CCCCC1 (stereo unspecified)	.	.	-8	.
N#Cc1cc2c(=O)n3ccccc3nc2n(CCN2CCOCC2)c1=O	.	143*	.	103*
CCOc1ccc(N/C(N)=N/c2nc(CSc3nnnn3-c3ccccc3)cc(=O)[nH]2)cc1	-13	2	?	-3
CCN(CC)c1ccc2c(C)c(CO)c(=O)oc2c1	+	86*	132*	21
N=c1c(C(=O)NCCN2CCOCC2)cc2c(=O)n3ccccc3nc2n1CCCN1CCOCC1	.	.	145*	.
SMILES	Hck-Nef inh	Runt-SMMHC FRET	RanGTP-Impb inh	Runt-CBFb FRET
Cc1cc(C)n2nc(C)c(-c3ccccc3)c2n1	.	.	4	.
Cc1cccn2c(=O)c3cc(C#N)c(=N)n(CCN4CCOCC4)c3nc12	13	94*	87*	76*
CN1CCc2c(sc(NC(=O)C3COc4ccccc4O3)c2C(N)=O)C1 (stereo unspecified)	.	.	182*	.
CC1CCCN(C(=O)COC(=O)C2CCN(S(=O)(=O)c3ccc4c(c3)OCCO4)CC2)C1 (stereo unspecified)	.	.	6	.
COCCNC(=O)c1cccc(OC2CCN(Cc3ccc(F)cc3OC)CC2)c1	.	.	0	.
Cc1cccn2c(=O)c(C=C(C#N)C#N)c(N3CCN(c4ccccc4)CC3)nc12	.	.	25*	.
CCC(=O)O/N=C(\N)c1ccc(Oc2cc(C)c(Cl)c(C)c2)c([N+](=O)[O-])c1	9	-3	-2	-1
Cc1cccn2c(=O)c3cc(S(=O)(=O)c4ccccc4)c(=N)n(CC4CCCO4)c3nc12 (stereo unspecified)	25	81*	158*	12
O=C1C[C@H]2[C@H](CO)[C@@H](OC(=O)c3ccc(-c4ccccc4)cc3)C[C@H]2O1	-9	0	1	0
CCCCCn1c(=NC(=O)c2ccco2)c(C(=O)OCC)cc2c(=O)n3ccccc3nc21	31	42	137*	11
CCOC(=O)C1CCCN(C(=S)NC2CCCC2)C1 (stereo unspecified)	17	-3	-1	-1
COc1ccccc1-n1c([S-])c(C(=O)Nc2ccccc2C(F)(F)F)[n+]2ccc(C(=O)NCCO)cc12	23	2	20*	6
N#C/C(=C\c1c[nH]c2ccccc12)C(=O)Nc1ncc(Cc2ccc(Cl)cc2Cl)s1	8	-187	46*	-207
O=C(O)CCNc1nc(-c2ccccc2)c2cc(Br)ccc2n1	.	.	20*	.
COc1cc(C(=O)NCCC(=O)NCc2c(F)cc(F)cc2F)cc(OC)c1OC	.	.	7	.
O=C(Nc1cccc(Cl)c1)Nc1nnc(-c2ccncc2)s1	57*	-7	-1	-7
CN(CC(=O)Nc1ccc(Cl)cc1)CC(=O)Nc1cccc(Br)c1	.	.	-3	.
CCN1CCN(Cc2ccc(NC(=O)c3ccc(C)c(NC(=O)N4CCNC4=O)c3)cc2C(F)(F)F)CC1	28	3	-1	1
COc1cc2cccc(OC)c(=O)c2c(OC)c1OC	19	-2	?	2
CCOC(=O)N1CCC(NC(=O)c2cc3cc4cc(OC)ccc4nc3o2)CC1	2	2	21*	-4
CCCNC(=O)c1nn2cc(Br)cnc2c1Br	0	-1	2	0
CN(CCCC(=O)NC1CC(C)(C)NC(C)(C)C1)S(=O)(=O)c1ccc([N+](=O)[O-])cc1	0	-2	4	2
CN1CCc2c(sc(NC(=O)c3ccco3)c2C(N)=O)C1	.	.	83*	.
O=C(O)CCCC(=O)NNc1nc(-c2ccccc2)c2cc(Cl)ccc2n1	.	.	10	.
Cc1cc(-n2c(=O)c(C#N)cc3c(=O)n4cccc(C)c4nc32)no1	190*	60*	184*	18
SMILES	Hck-Nef inh	Runt-SMMHC FRET	RanGTP-Impb inh	Runt-CBFb FRET
CCC(C)[C@H](N)c1cn([C@@H](CCCCN)C(=O)N2CCNCC2)nn1 (stereo partly specified)	-10	-1	6	0
COC(=O)c1cccc(/C=N/NC(N)=S)c1O	-79	84*	42*	39
Oc1nc(Nc2ccccc2)sc1/C=C1\C=Nc2ccccc21	17	-3	21*	-8
N#Cc1c(N)n(CCNC(=O)c2cccs2)c2nc3ccccc3nc12	39	58*	64*	105*
Cc1ccc(N2C=Nc3ccc(C)c4nc(C)cc2c34)cc1	2	60*	99*	52*
Cc1ccc(NC(=O)/C(C#N)=C/c2cn(CC(=O)NCc3ccco3)c3ccccc23)cc1C	31	-112	0	-96
